In PubChem BioAssay AID463141 (The Scripps Research Institute Molecular Screening Center, 2010):
The whole screen tested about 330,000 compounds, of which about 350 (0.11%) were called active. The full list was thinned out, with actives kept by preference. Values without a mark were called inactive.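 The calls were made as follows: active = activation above the mean of all tested compounds plus 3 SD (cut at about 21% in these data); inactive = the rest.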

biological target: Caspase-3 (Homo sapiens) (UniProt P42574); assay: activators of human procaspase-3 D3A mutant, primary screen, biochemical, absorbance, PC-3 D3A mutant, single concentration (AID 463141); details: recombinant procaspase-3 D3A, Ac-DEVD-pNA absorbance 405 nm; at 8.5 µM; hits give high values;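 also: 0% = DMSO alone and 100% = DMSO wells spiked with extra 5 µM PC-3 D3A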
Sequence (P42574 whole entry D9A/D28A/D175A): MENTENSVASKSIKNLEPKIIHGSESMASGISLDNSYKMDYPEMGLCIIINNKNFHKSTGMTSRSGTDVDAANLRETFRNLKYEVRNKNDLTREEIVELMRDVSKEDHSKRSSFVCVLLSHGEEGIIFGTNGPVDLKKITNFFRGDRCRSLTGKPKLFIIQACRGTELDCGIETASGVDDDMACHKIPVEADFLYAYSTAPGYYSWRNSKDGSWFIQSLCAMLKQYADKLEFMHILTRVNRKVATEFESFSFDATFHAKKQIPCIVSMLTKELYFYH
Summary of the method: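 Assay system – Procaspase-3 D3A mutant, all three cleavage aspartates alanine · Controls – DMSO-only low control, 5 µM PC-3 D3A high control · Schedule – 1 h compound preincubation, 2 h substrate hydrolysis at 25 °C · Signal – 405 nm absorbance of p-nitroaniline, reads at 0 and 120 min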

For COc1ccc2nc(Nc3nc4ccc(NC(C)=O)cc4s3)sc2c1, which activation is on record?
Its activation is 28.4% (active).

For Cc1ccc(Cl)cc1NC(=O)C1CCN(S(C)(=O)=O)CC1, which activation is on record?
Its activation is -5.8%.

How did the activation turn out when COc1ccc2c(c1)c(=O)c(C(=O)c1ccc(Cl)cc1)cn2CC(=O)Nc1ccc(F)cc1 was run?
The activation was 2.32%.

How did the activation turn out when Cc1nn(C)cc1CNC(=O)Nc1ccc(Cl)cc1 was run?
Its activation is 31.2% (active).

CC(NC(=O)c1ccccc1C(=O)O)c1ccc(-n2ccnc2)cc1 (configuration not stated) was tested. Which activation did it give?
The activation was -0.91%.

How did the activation turn out when COc1ccc(C)cc1NC(=O)NCc1ccccn1 was run?
Its activation is -10.4%.

With CCc1c(C)c2ccc(OC3CCCCC3=O)cc2oc1=O (configuration not stated) as the compound, how does the activation read?
Its activation is 3.96%.

With COc1ccc(S(=O)(=O)N(CCCN2CCCC2=O)Cc2cc3c(C)ccc(C)c3[nH]c2=O)cc1 as the compound, how does the activation read?
The activation was -7.13%.

With COc1cc(CN2CCN(Cc3ccc(C)cc3)CC2)c([N+](=O)[O-])cc1OC as the compound, how does the activation read?
The activation was 8.01%.

Which activation does the source give for CC(C)COP(=O)(c1ccc(N(C)C)cc1)C(Nc1ccccc1)c1cccnc1 (configuration not stated) here?
Its activation is 5.66%.

COc1ccc(Nc2ncc(C(=O)N3CCN(c4ccccc4OC)CC3)c3ccccc23)cc1 was tested. Which activation did it give?
The activation was 30.4% (active).

CCCNC(=O)CN(Cc1ccccc1F)S(=O)(=O)c1ccc(C)cc1 was tested. Which activation did it give?
Its activation is 4.46%.

CCN(Cc1ccccc1)S(=O)(=O)c1cc(C(=O)O)ccc1OC was tested. Which activation did it give?
The activation was 5.66%.

For CC(C)OCCCNC(=O)CN1C(=O)/C(=C/c2ccccc2F)Oc2ccccc21, which activation is on record?
Its activation is -1.27%.

How did the activation turn out when Cc1cccc(C)c1N1C(=O)CN(Cc2ccccc2)C1=S was run?
Its activation is -3%.

With COc1cccc(-c2cc3nc4c(c(N5CCC6(CC5)OCCO6)n3n2)CCCC4)c1 as the compound, how does the activation read?
The activation was 5.55%.

Which activation does the source give for COCCn1c(SCC(=O)Nc2nc(C)cs2)nnc1C(C)C here?
The activation was 2.76%.

How did the activation turn out when CCN(CC)c1ccc(NC(=O)CN2CCN(c3ccccn3)CC2)cc1 was run?
Its activation is -5.15%.

For O=C(CSCc1ccccc1Cl)NNC(=O)c1ccccc1, which activation is on record?
The activation was -5.37%.

COC(CCN(C)C)(c1ccccc1)c1ccccc1 was tested. Which activation did it give?
Its activation is -2.83%.

For Cn1nc([N+](=O)[O-])nc1Sc1ccc(C(C)(C)C)cc1, which activation is on record?
Its activation is -0.3%.

With CCC(C)N1CC(=O)N2Cc3[nH]c4ccccc4c3C[C@H]2C1=O (some centres not stated) as the compound, how does the activation read?
Its activation is 0.63%.

With Cc1cc(C)c2c(-n3cccc3)c(C(=O)NNS(=O)(=O)c3ccc(F)cc3)sc2n1 as the compound, how does the activation read?
The activation was -8.55%.

Which activation does the source give for Cc1[nH]n(C(N)=S)c(=O)c1N=Nc1ccc(Cl)cc1Cl here?
The activation was -2.96%.

How did the activation turn out when CCOc1ccc2nc(NCCNS(=O)(=O)c3ccccc3)c(C#N)cc2c1 was run?
Its activation is 27.3% (active).

How did the activation turn out when O=C(c1ccc(N2CCOCC2)c([N+](=O)[O-])c1)N1CCN(S(=O)(=O)c2cccs2)CC1 was run?
Its activation is -3.64%.

With O=C(CCNS(=O)(=O)c1ccccc1C(F)(F)F)NCc1ccc2c(c1)OCO2 as the compound, how does the activation read?
Its activation is 32.1% (active).

How did the activation turn out when Cc1ccc(NC(=O)Nc2cc(-c3ccccc3)nn2C)cc1Cl was run?
The activation was -13.2%.

For COC(=O)c1cc(OC)c(OC)cc1NC(=O)C1CCCO1 (configuration not stated), which activation is on record?
Its activation is -0.83%.

For COc1cc(/C=C/C(=O)OCC(=O)Nc2cccc(Oc3ccccc3)c2)ccc1O, which activation is on record?
Its activation is -1.86%.

With COC(=O)[C@]1(S(=O)(=O)c2ccccc2)C[C@@H]2ON=C(c3ccc(OC)cc3)[C@@H]2C1 as the compound, how does the activation read?
The activation was -6.69%.

CN1CCN(CCCNC(=O)c2ccc(/C=C3\Oc4ccccc4N(Cc4ccc(Cl)cc4)C3=O)cc2)CC1 was tested. Which activation did it give?
The activation was 38.4% (active).

Which activation does the source give for CCC(=O)Nc1c(C)n[nH]c1C here?
Its activation is -3.68%.

Cc1cccc(NC(=O)c2cccc(C(=O)Nc3cccc(C)c3C)n2)c1C was tested. Which activation did it give?
Its activation is -5.05%.

How did the activation turn out when O=C(NCc1cccs1)C(=O)NCC1OCCCN1S(=O)(=O)c1ccc(F)cc1 (configuration not stated) was run?
Its activation is 1.51%.

CCOc1ccccc1CN1CCN(C2CCC2)CC1CCO (configuration not stated) was tested. Which activation did it give?
The activation was 8.07%.

For CCCNc1ncnc2sc(C)c(C)c12, which activation is on record?
Its activation is -0.52%.

Which activation does the source give for COc1ccccc1C1C(C#N)=C(N)Oc2c1c(-c1ccccc1)nn2-c1ccccc1 (configuration not stated) here?
Its activation is 3.18%.

How did the activation turn out when CCCc1cc(=O)oc2c(C)c(OCC(=O)Nc3ccccn3)ccc12 was run?
The activation was -8.09%.

O=C(CSC1=NS(=O)(=O)c2cc(F)ccc2N1)Nc1ccccc1F was tested. Which activation did it give?
Its activation is -6.67%.

For COc1ccc(C)cc1Nc1nc(C)nc2c1oc1ccccc12, which activation is on record?
Its activation is 4.37%.

With COCCCNC(=S)N(Cc1ccccc1)Cc1ccc(F)cc1 as the compound, how does the activation read?
Its activation is -1.61%.

For O=C(Nc1ccccc1-c1nnn(CC(=O)N2CCCc3ccccc32)n1)c1cccc(Cl)c1, which activation is on record?
The activation was 0.94%.

How did the activation turn out when CN(CC1CCCO1)S(=O)(=O)c1ccc(C(=O)Nc2ccc(F)cc2)cc1 (configuration not stated) was run?
The activation was -2.76%.

How did the activation turn out when O=C(CCN1CCN(C/C=C/c2ccccc2)CC1)Nc1ccccc1Cl was run?
The activation was 8.05%.

How did the activation turn out when O=C(NC1(C(F)(F)F)N=C2SCCN2C1=O)c1ccco1 (configuration not stated) was run?
The activation was 1.41%.

Which activation does the source give for CC(=O)N1Cc2ccccc2CC1C(=O)O (configuration not stated) here?
Its activation is 2.69%.

How did the activation turn out when CCCn1c(C)cc(C(=O)COC(=O)c2c(C)nn(-c3ccccc3)c2C)c1C was run?
Its activation is 0.04%.

How did the activation turn out when O=C(CCCn1c(=O)c2sccc2n(CC(=O)NCC2CCCO2)c1=O)NCc1ccco1 (configuration not stated) was run?
The activation was 3.97%.

Which activation does the source give for COc1ccc2[nH]c3c(c2c1)CCN1C(=O)C(CC(=O)NCCc2ccccn2)C[C@H](C(=O)N2CCOCC2)[C@@]31C (some centres not stated) here?
Its activation is 0.02%.

How did the activation turn out when COc1ccccc1N1CCN(C(=O)c2ccc(NC3=NC4CS(=O)(=O)CC4S3)cc2)CC1 (configuration not stated) was run?
Its activation is -12%.

How did the activation turn out when CN(CCc1ccccn1)C(=O)c1ccc(OC2CCN(CCc3ccccc3)CC2)cc1 was run?
The activation was -3.49%.

Which activation does the source give for CCCN1C2=C(C(=O)CCC2)C(c2ccc(O)c(Br)c2)C2=C1CCCC2=O here?
Its activation is -10.1%.

Which activation does the source give for CC1=C(C(=O)OC(C)(C)C)C(c2ccc(Br)cc2)NC(=O)N1CCCC(=O)O (configuration not stated) here?
The activation was 1.2%.

For CN(C)c1ccc(C=NCCc2ccc(S(N)(=O)=O)cc2)cc1, which activation is on record?
Its activation is 8.03%.

For Cc1c(S(=O)(=O)N2CC(C)CC(C)C2)c(=O)n(C)c(=O)n1C (configuration not stated), which activation is on record?
The activation was -6.15%.

How did the activation turn out when COc1ccc(CNC(=O)c2ccc(NS(=O)(=O)c3ccc4[nH]c(=O)[nH]c4c3)cc2)cc1OC was run?
The activation was -5.34%.

With COC(=O)c1cc(NC(=O)CN2CCC(C(N)=O)(N3CCCCC3)CC2)cc(C(=O)OC)c1 as the compound, how does the activation read?
Its activation is 12.7%.

How did the activation turn out when COC(=O)Cc1c(C)c2ccc(OCC(=O)NCc3ccc4c(c3)OCO4)cc2oc1=O was run?
The activation was 0.37%.

For Cc1cc(F)ccc1S(=O)(=O)Nc1ccc(C(=O)N(C)Cc2ccco2)cc1, which activation is on record?
The activation was 12.5%.

How did the activation turn out when COc1ccc(C2CC(c3cccs3)=NN2c2ccc(F)cc2)cc1OC (configuration not stated) was run?
Its activation is -19.4%.

How did the activation turn out when Cc1nnc(SCC(=O)Nc2ncc3c(n2)CC(C)(C)CC3=O)s1 was run?
Its activation is -5.45%.

How did the activation turn out when CCOc1ccc2c(=O)c(-c3ccc4c(c3)OCCCO4)c(C)oc2c1 was run?
The activation was -0.35%.

Which activation does the source give for CCCC(=O)Nc1nc2ccc(NC(=O)c3c(F)c(F)c(OC)c(F)c3F)cc2s1 here?
The activation was 8.06%.

For CN(C)CCNC(=O)C(C(=O)c1ccccc1)n1ccccc1=O (configuration not stated), which activation is on record?
Its activation is 2.49%.

How did the activation turn out when CSc1nsc(SC)c1NC(=O)OC1CCCCC1 was run?
The activation was -22.8%.

How did the activation turn out when O=C(COc1ccccc1Cl)N1N=C(c2cccs2)CC1c1ccco1 (configuration not stated) was run?
Its activation is 4.79%.

How did the activation turn out when CCCc1cc(=O)[nH]c(SCC(=O)Nc2ccc(C(=O)Nc3ccccc3OC)cc2)n1 was run?
Its activation is 0.24%.

CC(C)C[C@H](NC(=O)C1CC(=O)N(c2ccc3c(c2)OCCO3)C1)C(=O)NC1CCCC1 (some centres not stated) was tested. Which activation did it give?
The activation was 0.18%.

How did the activation turn out when COc1ccccc1CN(C)c1nnnn1-c1ccccc1 was run?
Its activation is 9.63%.

With COc1cc(N=Cc2c(O)c3ccccc3oc2=O)c(OC)cc1Cl as the compound, how does the activation read?
Its activation is 3.99%.

COC(=O)c1ccc(CNC(=O)C2CCC(=O)N(Cc3ccccn3)C2)cc1 (configuration not stated) was tested. Which activation did it give?
The activation was 4.62%.

With CC(C)C[C@H](NC(=O)[C@@H]1O[C@H]1C(=O)O)C(=O)NCCCCN=C(N)N as the compound, how does the activation read?
The activation was 2.62%.

Which activation does the source give for COCCNC(=S)Nc1cc(S(=O)(=O)N2CCOCC2)ccc1N1CCCCC1 here?
Its activation is -18.3%.

Which activation does the source give for COc1ccc(/C=N/Nc2ccccc2C(=O)O)cc1 here?
The activation was 1%.

With CN(C)/C=C(/C(=O)c1ccc(F)cc1)S(=O)(=O)c1ccc(F)cc1 as the compound, how does the activation read?
Its activation is 2.38%.

How did the activation turn out when COc1ccc(-c2noc(CCC(=O)N3CCN(c4cccc(C)c4)CC3)n2)cc1 was run?
Its activation is -0.7%.

How did the activation turn out when COC(=O)c1sc(N)c(C(=O)OC)c1COC(=O)CNS(=O)(=O)c1ccc(C)cc1 was run?
The activation was 3.17%.

With COC(=O)CN1C(=O)[C@H]2[C@@H](C3CC3)N3C(=O)CN(Cc4ccc(-c5ccccc5)cc4)C(=O)[C@@]3(Cc3ccccc3)[C@H]2C1=O as the compound, how does the activation read?
Its activation is 15.8%.

For COc1cc(C(=O)NC2CCN(Cc3ccccc3)CC2)cc(Cl)c1OC(C)C, which activation is on record?
Its activation is 4.82%.

CC(=O)Oc1ccc2c(C)c(CC(C)O)c(=O)oc2c1 (configuration not stated) was tested. Which activation did it give?
Its activation is 24.1% (active).

NC[C@H](Cc1ccccc1)NCCc1cc(C(F)(F)F)cc(C(F)(F)F)c1 was tested. Which activation did it give?
The activation was -5.68%.

Cc1ccc(-c2nnc(Nc3ccc(C(=O)N(C)C)cc3)c3ccccc23)cc1S(N)(=O)=O was tested. Which activation did it give?
The activation was 6.07%.

Which activation does the source give for CC(C)C(=O)N1CCN(c2nc(-c3ccccc3)c3c(c2C#N)CC(C)(C)OC3)CC1 here?
The activation was 5.16%.

For COc1ccccc1C(=O)N1CCN=C1SCc1cccnc1, which activation is on record?
The activation was -6.62%.

How did the activation turn out when COc1ccc(OC)c(Nc2nc3ccccc3n3cnnc23)c1 was run?
The activation was -2.95%.

With Cc1ccc(NC2CCCN(C(=O)CCc3cn[nH]c3)C2)cc1C (configuration not stated) as the compound, how does the activation read?
The activation was 8.07%.
